From ChEMBL document CHEMBL2169822, “Discovery and optimization of 1,3,4-trisubstituted-pyrazolone derivatives as novel, potent, and nonsteroidal farnesoid X receptor (FXR) selective antagonists” (J Med Chem, 2012)
pEC50, pIC50: −log10 of the molar value. Calls of active or inactive are those of the source. The calls are words filed in the database; no cut-off is given here.

Key:
[1] = Antagonist activity at GST-tagged human recombinant FXRalphaLBD expressed in Escherichia coli BL21 cells assessed as inhibition of CDCA-induced SRC-1 co-activator association at 40 uM by HTRF assay; format: functional
Method in brief: (§1)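 HTRF coactivator recruitment: 10 nM GST-human FXRαLBD (residues 238–473, E. coli BL21(DE3)), 0.83 nM anti-GST-Eu cryptate, 100 nM biotin-SRC1 peptide, 41.75 nM SA/XL665. Buffer was 50 mM Hepes pH 7.0, 125 mM KF, 0.125% CHAPS, 0.05% dry milk. Compound alone or with CDCA, 30 min at room temperature. Signal was 1000×(668/620 nm). Primary screen at 40 μM; IC50 as mean ± SE, three experiments.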

[2] = (§2) Antagonist activity at GST-tagged human recombinant FXRalphaLBD expressed in Escherichia coli BL21 cells assessed as inhibition of CDCA-induced SRC-1 co-activator association by HTRF assay; format: functional; method in brief: as §1
HEK-293T [3] = assay: Agonist activity at FXRalpha/RXRalpha expressed in HEK293T cells co-expressing GAL4 DBD after 18 hrs by luciferase based transactivation assay; format: functional, cell-based; conditions: Homo sapiens
Method in brief: (§3)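 FXR transactivation in HEK293T cells transiently transfected with pcDNA3.1-FXRα, pcDNA3.1-RXRα, pGL3-FXRE-Luc and pRL-SV40 Renilla vector. Medium was replaced 6 h after transfection with medium holding compound at varied concentrations, with or without 20 μM CDCA, for 18 h. Read-out was dual-luciferase. Three independent experiments.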

[4] = Agonist activity at GST tagged human recombinant FXRalphaLBD expressed in Escherichia coli BL21 cells assessed as SRC-1 co-activator association at 40 uM after 30 mins by HTRF assay; format: functional; method in brief: as §1
[5] = Agonist activity at GST tagged human recombinant FXRalphaLBD expressed in Escherichia coli BL21 cells assessed as SRC-1 co-activator association after 30 mins by HTRF assay; format: functional; conditions: BL21, 0.5 h
Method in brief: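 Human FXRα LBD (residues 238–473) expressed as GST fusion in E. coli BL21(DE3) (IPTG 0.2 mM, 20 °C 6 h), purified on glutathione resin then Superdex 75. 10 nM GST-FXRαLBD incubated with 0.83 nM anti-GST-Eu cryptate, 100 nM biotin-SRC1 peptide and 41.75 nM SA/XL665 in 50 mM Hepes pH 7.0, 125 mM KF, 0.125% CHAPS, 0.05% dry milk, 30 min room temperature. Signal read as 1000×(668/620 nm). Primary screen at 40 μM.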

BL21 = assay: as §2; format: functional; method in brief: as §1
Mus musculus [6] = assay: Reduction of hepatic triglyceride level in cholesterol-fed C57BL/6 mouse at 100 mg/kg, po after 10 days; format: functional; design: scale not given: the % may be the effect or the level left
Method in brief: (§4)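 Male C57BL/6 mice, 8–12 weeks old, were randomized into five groups of nine. Control mice had ground chow; the other groups had chow with 2% cholesterol. Compound (50 or 100 mg/kg) or reference (100 mg/kg) was suspended in 0.5% CMC-Na and given by oral gavage; control and vehicle mice got 0.5% CMC-Na. Serum and hepatic triglyceride and total cholesterol were measured.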

HEK-293T [7] = assay: Antagonist activity at FXRalpha/RXRalpha expressed in HEK293T cells co-expressing GAL4 DBD assessed as inhibition of CDCA-induced transactivation at 50 uM after 18 hrs by luciferase reporter gene assay; format: functional, cell-based; conditions: Homo sapiens; method in brief: as §3
Mus musculus [8] = assay: Reduction of serum triglyceride level in cholesterol-fed C57BL/6 mouse at 100 mg/kg, po after 10 days; format: functional; design: scale not given: the % may be the effect or the level left; method in brief: as §4
Mus musculus [9] = assay: Reduction of hepatic cholesterol level in cholesterol-fed C57BL/6 mouse at 100 mg/kg, po after 10 days; format: functional; design: scale not given: the % may be the effect or the level left; method in brief: as §4

SMILES | inhibition at 40 µM [1] [%] | Activity [4] [%] | also measured
COc1cc(/C=C2\C(=O)N(c3cccc(C(=O)O)c3)N=C2C)ccc1OCc1ccccc1 | 57.5 | <5 | pIC50 [2]: 4.47; Activity (HEK-293T [3]): inactive
CCOc1ccc(/C=C2\C(=O)N(c3cccc([N+](=O)[O-])c3)N=C2C)cc1OC | < 5 | 29.2 | –
CC1=NN(c2cccc(C(=O)O)c2)C(=O)/C1=C\C=C\c1ccccc1 | 32.1 | <5 | –
CCOc1ccc(/C=C2\C(=O)N(c3cccc(C(F)(F)F)c3)N=C2C)cc1OC | < 5 | <5 | –
CCOc1ccc(/C=C2\C(=O)N(c3c(F)c(F)c(F)c(F)c3F)N=C2C)cc1OC | 43.6 | <5 | pIC50 [2]: 4.09; Activity (HEK-293T [3]): inactive
CCCCCOc1ccc(/C=C2\C(=O)N(c3cccc(C(=O)O)c3)N=C2C)cc1OC | 55.4 | <5 | pIC50 [2]: 4.41; Activity (HEK-293T [3]): inactive
COc1cc(/C=C2\C(=O)N(c3cccc(C(=O)OC(C)C)c3)N=C2C)ccc1O | 29.9 | <5 | –
CCOc1ccc(/C=C2\C(=O)N(c3ccc([N+](=O)[O-])cc3)N=C2C)cc1OC | 14.8 | 12.7 | –
CC1=NN(c2cccc([N+](=O)[O-])c2)C(=O)/C1=C\c1ccc(C)s1 | < 5 | <5 | –
C[C@H](CCC(=O)O)[C@H]1CC[C@H]2[C@@H]3[C@H](O)C[C@@H]4C[C@H](O)CC[C@]4(C)[C@H]3CC[C@]12C [CHENODIOL] | – | – | pEC50 [5]: 4.90
CCOc1ccc(/C=C2\C(=O)N(c3ccccc3F)N=C2C)cc1OC | 5.5 | <5 | –
CCOc1ccc(/C=C2\C(=O)N(c3cc(C(F)(F)F)cc(C(F)(F)F)c3)N=C2C)cc1OC | < 5 | <5 | –
CC1=NN(c2ccccc2)C(=O)/C1=C\c1ccc(Br)cc1 | 72.6 | <5 | pIC50 [2]: 5.00; Activity (HEK-293T [3]): inactive
COc1cc(/C=C2\C(=O)N(c3cccc([N+](=O)[O-])c3)N=C2C(C)C)ccc1O | 26.4 | <5 | –
COc1cc(/C=C2\C(=O)N(c3cccc(C(=O)O)c3)N=C2C)ccc1O | < 5 | 6.4 | –
CCOc1ccc(/C=C2\C(=O)N(c3ccc(C(C)C)cc3)N=C2C)cc1OC | 7.7 | <5 | –
CCOc1ccc(/C=C2\C(=O)N(c3cc(Cl)cc(Cl)c3)N=C2C)cc1OC | < 5 | <5 | –
CCOc1ccc(/C=C2\C(=O)N(c3cccc(C(=O)O)c3)N=C2C)cc1OC | 48.5 | 9 | pIC50 [2]: 4.16
CCOc1ccc(/C=C2\C(=O)N(c3ccc(Cl)c(Cl)c3)N=C2C)cc1OC | 7.3 | <5 | –
CCOC(=O)c1cccc(N2N=C(C)/C(=C/c3ccc(OCC)c(OC)c3)C2=O)c1 | 9.4 | <5 | –
COc1ccc(/C=C2\C(=O)N(c3cccc([N+](=O)[O-])c3)N=C2C)c2ccccc12 | 22.7 | <5 | –
CC1=NN(c2ccccc2)C(=O)/C1=C\c1ccccc1 | 23.1 | <5 | –
CC1=NN(c2cccc(C(=O)O)c2)C(=O)/C1=C\c1ccc(O)c(O)c1 | 17.4 | <5 | –
CCOc1ccc(/C=C2\C(=O)N(c3ccc(C(F)(F)F)cc3)N=C2C)cc1OC | 9.5 | <5 | –
C/C=C1\C(=O)C[C@H]2[C@@H]3CCC4=CC(=O)CC[C@]4(C)[C@H]3CC[C@]12C [GUGGULSTERONE] | – | – | inhibition (BL21): Dose-dependent effect; pIC50 [2]: 4.05; Activity (Mus musculus [6]): 45.1%; inhibition (HEK-293T [7]): Active; Activity (Mus musculus [8]): 53.7%; Activity (Mus musculus [9]): 26.3%
COc1cc(/C=C2\C(=O)N(c3cccc(C(=O)O)c3)N=C2C)ccc1OC(C)C | < 5 | <5 | –
CC1=NN(c2ccc([N+](=O)[O-])cc2)C(=O)/C1=C(/C)c1ccc(Cl)cc1 | 16.8 | <5 | –
